From PubChem BioAssay
Calls of active or inactive are those of the source.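 Rule for the calls, unless noted: active = fluorescence slope after compound addition differing from the mean of all screened samples at 99.7% confidence, in either direction; inactive = the rest.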

Experiments:
[1] = inhibitors of TNFa-induced NFkB p65 translocation, primary screen, imaging, HUVEC, MLSMR starter and 10KST1 sets (AID 438;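 active = inhibition above 20% together with a positive visual image hit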;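 note: compound added about 3h40 before a 20 min TNFalpha stimulation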;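 for inhibition: signal is the nuclear over cytoplasmic p65 intensity ratio per well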); details: HUVEC TNFa-induced p65 nuclear translocation; cell count: measured here: nuclei count (cytotoxicity indicator), at 2.08 µM; inhibition: at 2 µM, stronger effect = higher value, 0% TNFa-plus-vehicle, 100% no-TNFa wells
[2] = endothelial E-selectin expression blockers – imaging, HUVEC, immunofluorescence, MLSMR starter and 10KST1 sets, primary screen (AID 487;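 active = visually confirmed hit in the image check and inhibition above 20%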;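 for inhibition: signal is fraction of cell area covered by stained E-selectin grains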;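 for nuclei count: 100% = median nuclei count of all wells on the same plate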); details: HUVEC TNFalpha-induced E-selectin immunofluorescence imaging, at 2 µM; inhibition: stronger effect = higher value; nuclei count: measured here: cell number, toxicity
[3] = Primary imaging screen for DUSP6 inhibitors that restore phospho-Erk in transfected HeLa cells, chemical complementation (AID 609;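 active = compounds giving at least 50% inhibition in the cell-based MKP-3 phosphatase rescue imaging test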;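 for inhibition: phospho-Erk level distribution per well compared with pooled transfected vehicle control wells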); details: HeLa MKP-3 transfected, phospho-Erk imaging KS statistic, at 10 µM, cells stimulated with TPA for 15 min
[4] = target: Dual specificity protein phosphatase 6 (Homo sapiens) (UniProt Q16828); assay: as above; details: HeLa MKP-3 transfected, phospho-Erk imaging KS statistic; at 10 µM; stronger effect = higher value; cells stimulated with TPA for 15 min
Dual specificity protein phosphatase 6 (Homo sapiens), sequence (Q16828 whole entry, looked up): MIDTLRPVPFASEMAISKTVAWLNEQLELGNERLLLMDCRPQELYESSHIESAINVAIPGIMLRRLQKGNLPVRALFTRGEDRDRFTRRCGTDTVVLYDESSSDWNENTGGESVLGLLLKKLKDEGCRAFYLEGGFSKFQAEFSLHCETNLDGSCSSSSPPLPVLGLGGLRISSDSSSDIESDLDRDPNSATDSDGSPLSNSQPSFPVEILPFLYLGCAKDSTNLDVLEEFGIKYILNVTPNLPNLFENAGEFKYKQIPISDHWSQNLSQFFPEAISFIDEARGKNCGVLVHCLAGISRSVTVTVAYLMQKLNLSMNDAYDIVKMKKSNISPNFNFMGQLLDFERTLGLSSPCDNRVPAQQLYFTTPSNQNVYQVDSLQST

[5] = target: Voltage-gated potassium channel subunit beta-2 (Rattus norvegicus) (UniProt P62483); assay: inhibitors of rat Kvbeta2 reductase activity – biochemical, NADPH fluorescence, primary screen (AID 622;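 active = fluorescence slope higher than the sample average by over 3 SD, cut at about -0.22 in these data, passing the limit was not always enough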;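 note: slope of raw intensity against log time taken from 70 to 1610 s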); details: recombinant KvBeta, 4-cyanobenzaldehyde reduction, at 10 µM, stronger effect = higher value
Voltage-gated potassium channel subunit beta-2 (Rattus norvegicus), sequence (P62483 whole entry, looked up): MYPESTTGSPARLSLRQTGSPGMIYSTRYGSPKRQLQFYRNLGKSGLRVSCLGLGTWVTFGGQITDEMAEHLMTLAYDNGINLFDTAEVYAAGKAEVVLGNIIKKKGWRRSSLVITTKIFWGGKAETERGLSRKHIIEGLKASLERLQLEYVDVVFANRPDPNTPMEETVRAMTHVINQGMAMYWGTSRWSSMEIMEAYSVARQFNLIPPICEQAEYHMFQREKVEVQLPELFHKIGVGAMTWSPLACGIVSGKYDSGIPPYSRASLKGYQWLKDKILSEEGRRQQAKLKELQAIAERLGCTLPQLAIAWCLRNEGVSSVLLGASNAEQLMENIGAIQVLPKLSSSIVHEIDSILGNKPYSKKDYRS

[6] = target: Voltage-gated potassium channel subunit beta-2 (Rattus norvegicus) (UniProt P62483); assay: enhancers of rat Kvbeta2 NADPH turnover – biochemical, NADPH fluorescence, primary screen (AID 623;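 active = NADPH fluorescence slope more negative than the mean of all samples by about 3 SD, 99.7% confidence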;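 note: fluorescence intensity change per second fitted from 20 to 320 s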); details: Recombinant KvBeta, NADPH fluorescence decrease slope, 10 min; at 10 µM; stronger effect = lower value
[7] = target: Alpha-2C adrenergic receptor (Homo sapiens) (UniProt P18825); assay: compounds altering alpha2C-coupled GIRK flux – cell-based, HEK293 alpha2C/GIRK1/2, thallium flux, primary screen (AID 624); details: thallium flux BTC fluorescence, at 10 µM, actives lie on both sides;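 note: slope of fluorescence ratio to pre-addition baseline per second over 15 to 24 s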
Alpha-2C adrenergic receptor (Homo sapiens), sequence (P18825 whole entry, looked up): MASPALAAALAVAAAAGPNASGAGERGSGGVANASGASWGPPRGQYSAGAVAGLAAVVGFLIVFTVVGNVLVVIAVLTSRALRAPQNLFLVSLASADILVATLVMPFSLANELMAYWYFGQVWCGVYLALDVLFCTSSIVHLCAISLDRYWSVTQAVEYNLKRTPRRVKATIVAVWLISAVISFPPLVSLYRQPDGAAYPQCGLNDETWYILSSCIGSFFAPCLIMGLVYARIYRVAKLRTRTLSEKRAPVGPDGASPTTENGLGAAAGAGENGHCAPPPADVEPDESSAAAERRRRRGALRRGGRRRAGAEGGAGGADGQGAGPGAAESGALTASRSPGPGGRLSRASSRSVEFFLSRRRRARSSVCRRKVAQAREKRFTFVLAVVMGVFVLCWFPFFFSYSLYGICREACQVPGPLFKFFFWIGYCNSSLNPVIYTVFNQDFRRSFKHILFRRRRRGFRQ

[8] = inhibitors of larval lipid processing in zebrafish, primary screen, whole organism, PED6 fluorescence, gall bladder and intestine (AID 686;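 active = a full or partial loss of lipid-probe fluorescence in the fish gall bladder, intestine or both, judged by eye; inactive = no fluorescence loss, or compound toxic to the fish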;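 note: larvae 5 to 7 days old with five fish per well; signal comes from phospholipase A2 cleavage of quenched PED6 carried via bile; overnight exposure to compound and PED6 before scoring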); details: Zebrafish larvae PED6 lipid processing, fluorescence scoring; screened at 20 µM (by protocol)
Method in brief: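 Doses: 20 µM single dose. Test system: live zebrafish larvae aged 5-7 days, whole organism. Quantity: five larvae per well. Measured by: By-eye fluorescence microscopy. Reagent: ingested quenched lipid PED6 at 100 nM. Read-out: visual per-well fluorescence inhibition score. Times: overnight exposure of larvae to compound plus PED6.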

[9] = loss of swimming-algae plug formation – whole organism, Chlamydomonas reinhardtii, WT vs cilia-less mutant, absorbance, 96-well, primary screen (AID 463189;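 active = inhibition at or above 50% relative to wild type and mutant plate controls; inactive = inhibition below 50%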;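 note: 0% = wild type cc124 cells in DMSO and 100% = ciliumless bld1 mutant cells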); details: Chlamydomonas reinhardtii gravitaxis, OD600 absorbance, 2 days; at 10 µM; stronger effect = higher value
[10] = measured here: cell density z-score
[11] = measured here: nuclear c-Myc green intensity z-score
[12] = measured here: nuclear pErk red intensity z-score, stronger effect = higher value

Row | Compound | cell count [1] | inhibition [1] | inhibition [2] | nuclei count [2] [%] | z-score [3, 10] | z-score [3, 11] | z-score [3, 12] | inhibition [4] | fluorescence slope [5] | NADPH fluorescence slope [6] | slope [7] | outcome [8] | inhibition [9]
1 | CC1(C)Cc2c(oc3ncn4ncnc4c23)CO1 | 587 | -8.9% (inactive) | -143% (inactive) | 102 | -0.312 | -1.57 | 0.382 | 13.2% (inactive) | -0.569 (inactive) | -8.8e-05 (inactive) | 0.00443 (inactive) | inactive | 18.4% (inactive)
2 | C=C(Br)Cn1c(CCCC)nc2ccccc21 | 496 | -6.3% (inactive) | -117% (inactive) | 145 | 0.895 | -1.74 | -1.25 | 3.56% (inactive) | -0.492 (inactive) | -0.000115 (inactive) | 0.00483 (inactive) | inactive | 35.5% (inactive)
3 | COc1ccc(C(=O)/C=C/Nc2cccc(C)n2)cc1OC | 553 | -2.4% (inactive) | -95.1% (inactive) | 164 | -1.16 | 0.461 | 0.22 | -1.12% (inactive) | -0.33 (inactive) | -2.1e-05 (inactive) | 0.00813 (inactive) | inactive | -7.36% (inactive)
4 | CC(=O)Nc1cnc2ccccc2n1 | 626 | -12.5% (inactive) | 17.9% (inactive) | 160 | -0.876 | 0.21 | 0.164 | -6.06% (inactive) | -0.397 (inactive) | -5.9e-05 (inactive) | 0.00508 (inactive) | inactive; toxic | -0.95% (inactive)
5 | O=C(c1ccc(=O)oc1)N1CCOCC1 | 357 | -5.3% (inactive) | -8.3% (inactive) | 167 | 1.26 | -0.649 | 0.718 | -6.59% (inactive) | -0.46 (inactive) | -0.000126 (inactive) | 0.0053 (inactive) | inactive | 25% (inactive)
6 | CC(C(=O)N1CCCCC1)N1C(=O)c2ccccc2C1=O (stereo unspecified) | 352 | -17.2% (inactive) | -54% (inactive) | 122 | 2.3 | -0.711 | -0.781 | 17.5% (inactive) | -0.452 (inactive) | -0.000116 (inactive) | 0.00537 (inactive) | inactive | 10.7% (inactive)
7 | N#CCSc1nc2c(cc1C#N)CCCCCC2 | 603 | -18.1% (inactive) | 46.1% (inactive) | 147 | 0.833 | -0.157 | -0.809 | 2.92% (inactive) | -0.354 (inactive) | -8.7e-06 (inactive) | 0.0055 (inactive) | inactive | 19.7% (inactive)
8 | CCCOc1ccc(CSC(CC(=O)O)C(=O)O)cc1 (stereo unspecified) | 542 | 1.4% (inactive) | -21% (inactive) | 124 | 1.34 | -1.26 | -1.51 | -3.5% (inactive) | -0.332 (inactive) | 1.3e-05 (inactive) | 0.00503 (inactive) | inactive | 15.7% (inactive)
9 | Cc1ccnc(N2CCN(c3cc(C)c(C#N)c4nc5ccccc5n34)CC2)c1 | 572 | 7.2% (inactive) | -151% (inactive) | 125 | 0.222 | 0.0486 | -0.157 | 13.9% (inactive) | -0.408 (inactive) | -8.8e-06 (inactive) | 0.00554 (inactive) | inactive | -4.75% (inactive)
10 | N#CCCSc1nc(N2CCOCC2)c2c(c1C#N)CCCC2 | 572 | -15.5% (inactive) | -43.5% (inactive) | 168 | -1.47 | -0.393 | -0.37 | 5.65% (inactive) | -0.357 (inactive) | 1.4e-05 (inactive) | 0.00506 (inactive) | inactive | -11.5% (inactive)
11 | COc1cc(-c2nn3c(-c4ccccn4)nnc3s2)cc(OC)c1OC | 600 | -13.9% (inactive) | -249% (inactive) | 171 | 1.12 | -1.51 | 0.045 | -2.47% (inactive) | -0.449 (inactive) | -0.000128 (inactive) | 0.00656 (inactive) | inactive | 13.6% (inactive)
12 | Cc1cccc(C)c1NC(=O)CSCC(=O)c1ccc(O)c(O)c1 | 364 | -4.2% (inactive) | -100% (inactive) | 158 | 0.118 | 0.467 | 0.0935 | 24.7% (inactive) | -0.4 (inactive) | -6.4e-05 (inactive) | 0.00773 (inactive) | inactive | -8.43% (inactive)
